Measurements from publication PMC2903386 (The Journal of Biological Chemistry, 2010).
Non-standard residues stand in square brackets, D forms with d. Residues, ends and D or L forms follow the SMILES beside them. *: point of attachment. X1 = CC[N+]1=C(C=CC=CC=C2N(CCCCCC(=O)NCCN3C(=O)CC(*)C3=O)c3ccc(S(=O)(=O)O)cc3C2(C)C)C(C)(C)c2cc(S(=O)(=O)[O-])ccc21; Ahx = NCCCCCC(=O)O

How the values were obtained:
[1] = Tumor standardized uptake value; type: in vivo; settings: PyMT, mouse, iv, 10 nmol
[2] = Cleavage of Cy5-labeled ACPPs by tumor tissue extract; type: in vitro ADME, mouse; settings: 5 μM purified Cy5-labeled peptide, 2% tumor extract, 37 °C, 2 h, 16% Tricine gel
Procedure, shortened: (§1)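 Fresh mouse tissue was gently homogenized in PBS on ice and spun at 14,000 × g for 1 min; the supernatant was used. 5 μM purified Cy5-labeled test peptide was incubated with 2% liver or tumor extract in PBS containing ZnCl2 at 37 °C for 2 h. Cleaved and uncleaved peptide were resolved on 16% Tricine gels and imaged by fluorescence.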

plasmin = plasmin (Homo sapiens, UniProt P00747); test: Cleavage by purified plasmin; type: in vitro ADME; settings: 5 μM purified Cy5-labeled peptide, 50 nM plasmin, 37 °C, 2 h, 16% Tricine gel
Procedure, shortened: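 Plasmin at 50 nM was incubated with 5 μM purified Cy5-labeled test peptide at 37 °C for 2 h, run alongside 2% tumor, liver or kidney extract digests. Products were resolved on 16% Tricine acrylamide gels and detected by Cy5 fluorescence imaging.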

[3] = Cleavage of Cy5-labeled ACPP by liver tissue extract; type: in vitro ADME, mouse; settings: 5 μM purified Cy5-labeled peptide, 2% liver extract, 37 °C, 2 h, 16% Tricine gel
Procedure, shortened: as §1

PyMT mammary tumors = test: Fluorescence imaging contrast in PyMT tumor-bearing mice; type: in vivo, mouse; settings: PyMT mice, fluorescence imaging 6 h after injection of 10 nmol
Procedure, shortened: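 PyMT transgenic mice bearing spontaneous mammary tumors were anesthetized with ketamine 80 mg/kg plus midazolam 5 mg/kg (1:1) and weighed. They were injected via the tail vein with Cy5 peptide: free peptide 100 μl of 100 μM (10 nmol) or albumin-reactive peptide 100 μl of 30 μM (3 nmol). Maestro imaging (ex 640 ± 24 nm, em >700 nm) was done at 6 h or 48 h, comparing tumor with adjacent normal tissue.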

plasmin, sequence (P00747 581-810 limits assumed): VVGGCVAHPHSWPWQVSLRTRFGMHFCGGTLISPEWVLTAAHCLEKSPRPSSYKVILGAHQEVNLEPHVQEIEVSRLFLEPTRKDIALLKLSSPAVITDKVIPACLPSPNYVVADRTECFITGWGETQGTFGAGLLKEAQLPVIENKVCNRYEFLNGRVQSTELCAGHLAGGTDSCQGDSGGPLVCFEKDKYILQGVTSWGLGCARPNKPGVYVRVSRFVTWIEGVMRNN
plasmin, sequence (P00747 97-580 partner limits assumed): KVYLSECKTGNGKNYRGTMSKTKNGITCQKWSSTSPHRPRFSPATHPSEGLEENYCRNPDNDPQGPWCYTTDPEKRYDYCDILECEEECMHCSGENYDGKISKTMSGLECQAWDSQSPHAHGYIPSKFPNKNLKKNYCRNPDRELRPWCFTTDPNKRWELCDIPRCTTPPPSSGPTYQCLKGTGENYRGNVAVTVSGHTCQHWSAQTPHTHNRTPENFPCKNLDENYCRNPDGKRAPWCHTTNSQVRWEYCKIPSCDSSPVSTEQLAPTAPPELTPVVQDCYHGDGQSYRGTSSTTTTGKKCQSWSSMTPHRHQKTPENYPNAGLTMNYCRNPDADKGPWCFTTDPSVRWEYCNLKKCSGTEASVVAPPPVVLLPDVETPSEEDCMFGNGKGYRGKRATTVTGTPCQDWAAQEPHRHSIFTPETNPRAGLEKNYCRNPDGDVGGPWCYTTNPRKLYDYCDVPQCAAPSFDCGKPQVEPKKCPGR

For `CC[N+]1=C(C=CC=CC=C2N(CCCCCC(=O)NCCN3C(=O)CC(SC[C@@H](NC(=O)[C@@H](CCCNC(=N)N)NC(=O)[C@@H](CCCNC(=N)N)NC(=O)[C@@H](CCCNC(=N)N)NC(=O)[C@@H](CCCNC(=N)N)NC(=O)[C@@H](CCCNC(=N)N)NC(=O)[C@@H](CCCNC(=N)N)NC(=O)[C@@H](CCCNC(=N)N)NC(=O)[C@@H](CCCNC(=N)N)NC(=O)[C@@H](CCCNC(=N)N)NC(=O)[C@H](CC(C)C)NC(=O)[C@H](CCCCNC(C)=O)NC(=O)[C@H](CC(C)C)NC(=O)[C@H](CCC(N)=O)NC(=O)[C@H](CC(C)C)NC(=O)[C@H](CCCNC(=N)N)NC(=O)CCCCCNC(=O)[C@@H](CCC(=O)O)NC(=O)[C@@H](CCC(=O)O)NC(=O)[C@@H](CCC(=O)O)NC(=O)[C@@H](CCC(=O)O)NC(=O)[C@@H](CCC(=O)O)NC(=O)[C@@H](CCC(=O)O)NC(=O)[C@@H](CCC(=O)O)NC(=O)[C@@H](CCC(=O)O)NC(=O)[C@H](N)CCC(=O)O)C(N)=O)C3=O)c3ccc(S(=O)(=O)O)cc3C2(C)C)C(C)(C)c2cc(S(=O)(=O)[O-])ccc21` (some centres unmarked) [RLQLK(Ac)L ACPP] (H-[dE][dE][dE][dE][dE][dE][dE][dE][dE][Ahx]RLQLK(Ac)L[dR][dR][dR][dR][dR][dR][dR][dR][dR][dC](X1)-NH2), the SUV at 6 h [1] was 0.48 ± 0.04 SUV, the “cleavage by tumor extracts, comparison with parent (in words)” value [2] was “efficiently cleaved” and the “cleavage by plasmin (in words)” value (plasmin) was “not cleaved”. For the same compound, the “cleavage by liver tissue extract compared with parent RLQLKL ACPP (in words)” value [3] was “significantly reduced” and the “Tumor to non-tumor contrast, free peptide” value (PyMT mammary tumors) was “less than 3 fold”.
